Measurements: ChEMBL document CHEMBL1137665, “Antistaphylococcal activity of CG400549, a new experimental FabI inhibitor, compared with that of other agents” (2007)
≈ marks a conversion by molar mass, not a printed value.

Legend:
Staphylococcus aureus [1] = assay: Antimicrobial activity against methicillin-resistant Staphylococcus aureus by agar dilution CLSI method; format: functional
Summary of the method: (§1)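 CLSI agar dilution MIC against S. aureus clinical isolates. Calcium was added to the medium for daptomycin testing. Vancomycin plates were read after a full 24-h incubation.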

Staphylococcus aureus [2] = assay: Antimicrobial activity against methicillin-susceptible Staphylococcus aureus by agar dilution CLSI method; format: functional; summary of the method: as §1

With `CC[C@H]1OC(=O)[C@H](C)[C@@H](O[C@H]2C[C@@](C)(OC)[C@@H](O)[C@H](C)O2)[C@H](C)[C@@H](O[C@@H]2O[C@H](C)C[C@H](N(C)C)[C@H]2O)[C@](C)(O)C[C@@H](C)CN(C)[C@H](C)[C@@H](O)[C@]1(C)O` [AZITHROMYCIN] the MIC50 (Staphylococcus aureus [1]) was greater than 64 µg/mL, the MIC50 (Staphylococcus aureus [2]) was 1 µg/mL (≈ 1.34 µM) and the MIC90 (Staphylococcus aureus [2]) was greater than 64 µg/mL.

With `C[C@H]1COc2c(N3CCN(C)CC3)c(F)cc3c(=O)c(C(=O)O)cn1c23.C[C@H]1COc2c(N3CCN(C)CC3)c(F)cc3c(=O)c(C(=O)O)cn1c23.O` [LEVOFLOXACIN] the MIC50 (Staphylococcus aureus [1]) was 1 µg/mL, the MIC90 (Staphylococcus aureus [1]) was greater than 32 µg/mL and the MIC50 (Staphylococcus aureus [2]) was 0.25 µg/mL. The MIC90 (Staphylococcus aureus [2]) was 4 µg/mL.
